Measurements reported in ChEMBL document CHEMBL4428053, “Application of a Parallel Synthetic Strategy in the Discovery of Biaryl Acyl Sulfonamides as Efficient and Selective NaV1.7 Inhibitors” (J Med Chem, 2016).
Values after ≈ are worked out from the molar mass of the structure shown.

Columns and labels:
[1] = target: T1, Sodium channel protein type 9 subunit alpha (Homo sapiens, UniProt Q15858); assay: Inhibition of human Nav1.7 expressed in HEK293 cells incubated for 3 to 5 mins at -125 mV holding potential by electrophysiology assay; type: cell-based
T1 sequence (Q15858 whole entry): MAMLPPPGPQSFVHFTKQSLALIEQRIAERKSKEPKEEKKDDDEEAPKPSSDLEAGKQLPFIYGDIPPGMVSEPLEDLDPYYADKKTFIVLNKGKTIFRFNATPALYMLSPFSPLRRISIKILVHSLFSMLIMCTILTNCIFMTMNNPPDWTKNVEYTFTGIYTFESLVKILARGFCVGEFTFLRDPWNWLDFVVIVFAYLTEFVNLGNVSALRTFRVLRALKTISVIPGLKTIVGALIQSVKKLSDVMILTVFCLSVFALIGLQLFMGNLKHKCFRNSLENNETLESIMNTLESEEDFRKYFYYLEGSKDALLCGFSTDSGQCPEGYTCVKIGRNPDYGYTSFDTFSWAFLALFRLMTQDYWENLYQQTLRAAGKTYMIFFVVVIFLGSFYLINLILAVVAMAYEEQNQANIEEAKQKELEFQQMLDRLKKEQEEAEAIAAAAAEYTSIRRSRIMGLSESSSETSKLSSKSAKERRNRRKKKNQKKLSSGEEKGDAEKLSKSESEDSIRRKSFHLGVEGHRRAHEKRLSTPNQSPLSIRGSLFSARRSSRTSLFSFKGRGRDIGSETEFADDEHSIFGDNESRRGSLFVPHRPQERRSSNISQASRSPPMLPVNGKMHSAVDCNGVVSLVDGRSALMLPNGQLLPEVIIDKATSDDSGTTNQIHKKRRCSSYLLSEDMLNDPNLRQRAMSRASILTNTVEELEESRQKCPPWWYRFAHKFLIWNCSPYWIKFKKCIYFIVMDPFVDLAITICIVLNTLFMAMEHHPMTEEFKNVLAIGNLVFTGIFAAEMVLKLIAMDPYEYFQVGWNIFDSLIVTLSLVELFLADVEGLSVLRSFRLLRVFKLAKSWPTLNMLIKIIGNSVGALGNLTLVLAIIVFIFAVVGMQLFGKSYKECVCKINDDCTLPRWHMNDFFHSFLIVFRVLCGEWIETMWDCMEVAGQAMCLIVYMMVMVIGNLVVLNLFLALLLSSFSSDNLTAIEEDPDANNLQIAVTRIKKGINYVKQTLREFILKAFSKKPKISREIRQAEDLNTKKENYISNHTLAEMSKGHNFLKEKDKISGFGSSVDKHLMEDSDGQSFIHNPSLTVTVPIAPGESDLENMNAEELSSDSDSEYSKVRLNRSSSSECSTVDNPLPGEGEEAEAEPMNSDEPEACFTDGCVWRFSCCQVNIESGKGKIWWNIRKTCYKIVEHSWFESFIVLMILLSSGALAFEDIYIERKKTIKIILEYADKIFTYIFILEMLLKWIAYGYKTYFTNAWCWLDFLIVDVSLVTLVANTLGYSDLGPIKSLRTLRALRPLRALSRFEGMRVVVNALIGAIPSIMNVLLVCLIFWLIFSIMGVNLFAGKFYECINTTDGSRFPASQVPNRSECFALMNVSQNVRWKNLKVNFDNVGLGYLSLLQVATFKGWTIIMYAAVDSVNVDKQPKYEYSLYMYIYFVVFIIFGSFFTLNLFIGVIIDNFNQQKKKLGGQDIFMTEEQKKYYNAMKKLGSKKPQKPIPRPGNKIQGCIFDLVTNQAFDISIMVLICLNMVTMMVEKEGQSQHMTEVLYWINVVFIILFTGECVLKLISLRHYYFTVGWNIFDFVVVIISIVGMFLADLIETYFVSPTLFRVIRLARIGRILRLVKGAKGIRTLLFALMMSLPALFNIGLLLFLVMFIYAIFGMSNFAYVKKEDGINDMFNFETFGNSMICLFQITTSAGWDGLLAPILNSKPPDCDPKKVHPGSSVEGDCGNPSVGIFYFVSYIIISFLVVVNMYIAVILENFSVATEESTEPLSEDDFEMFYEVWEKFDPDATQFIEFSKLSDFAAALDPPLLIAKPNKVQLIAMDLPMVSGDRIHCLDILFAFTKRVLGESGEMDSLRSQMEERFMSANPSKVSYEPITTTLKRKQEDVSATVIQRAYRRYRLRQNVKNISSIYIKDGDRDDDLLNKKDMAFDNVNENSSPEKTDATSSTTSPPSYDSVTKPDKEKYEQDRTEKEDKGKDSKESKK

[2] = target: Sodium channel protein type 9 subunit alpha (Mus musculus, UniProt Q62205); assay: Inhibition of mouse Nav1.7 expressed in HEK293 cells incubated for 3 to 5 mins at -125 mV holding potential by electrophysiology assay; type: cell-based
[3] = Oral bioavailability in Harlan rat at 10 mg/kg by LC-MS/MS analysis; type: ADME, organism-based; conditions: in vivo
Procedure, shortened: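 Male fed rats. The IV dose was given in 100% DMSO. The oral dose was given in 1% Tween 80, 2% HPMC, 97% water/NaOH (pH 8.5).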

[4] = Plasma protein binding in Harlan rat at 1 mg/kg, iv by LC-MS/MS analysis; type: ADME, organism-based; conditions: read-out: PPB (converted)
[5] = target: T1, Sodium channel protein type 9 subunit alpha; assay: Inhibition of human Nav1.7 expressed in HEK293 cells assessed as reduction in peak inward current by manual whole cell patch clamp electrophysiology assay; type: cell-based
[6] = target: Sodium channel protein type 1 subunit alpha (Homo sapiens, UniProt P35498); assay: Inhibition of human Nav1.1 expressed in HEK293 cells assessed as reduction in peak inward current by manual whole cell patch clamp electrophysiology assay; type: cell-based
[7] = target: Sodium channel protein type 4 subunit alpha (Homo sapiens, UniProt P35499); assay: Inhibition of human Nav1.4 expressed in HEK293 cells assessed as reduction in peak inward current by manual whole cell patch clamp electrophysiology assay; type: cell-based
[8] = target: Sodium channel protein type 8 subunit alpha (Homo sapiens, UniProt Q9UQD0); assay: Inhibition of human Nav1.6 expressed in HEK293 cells assessed as reduction in peak inward current by manual whole cell patch clamp electrophysiology assay; type: cell-based
[9] = target: Sodium channel protein type 10 subunit alpha (Homo sapiens, UniProt Q9Y5Y9); assay: Inhibition of human Nav1.8 expressed in CHO cells assessed as reduction in peak inward current by manual whole cell patch clamp electrophysiology assay; type: cell-based
Sodium channel protein type 10 subunit alpha, sequence (Q9Y5Y9 whole entry): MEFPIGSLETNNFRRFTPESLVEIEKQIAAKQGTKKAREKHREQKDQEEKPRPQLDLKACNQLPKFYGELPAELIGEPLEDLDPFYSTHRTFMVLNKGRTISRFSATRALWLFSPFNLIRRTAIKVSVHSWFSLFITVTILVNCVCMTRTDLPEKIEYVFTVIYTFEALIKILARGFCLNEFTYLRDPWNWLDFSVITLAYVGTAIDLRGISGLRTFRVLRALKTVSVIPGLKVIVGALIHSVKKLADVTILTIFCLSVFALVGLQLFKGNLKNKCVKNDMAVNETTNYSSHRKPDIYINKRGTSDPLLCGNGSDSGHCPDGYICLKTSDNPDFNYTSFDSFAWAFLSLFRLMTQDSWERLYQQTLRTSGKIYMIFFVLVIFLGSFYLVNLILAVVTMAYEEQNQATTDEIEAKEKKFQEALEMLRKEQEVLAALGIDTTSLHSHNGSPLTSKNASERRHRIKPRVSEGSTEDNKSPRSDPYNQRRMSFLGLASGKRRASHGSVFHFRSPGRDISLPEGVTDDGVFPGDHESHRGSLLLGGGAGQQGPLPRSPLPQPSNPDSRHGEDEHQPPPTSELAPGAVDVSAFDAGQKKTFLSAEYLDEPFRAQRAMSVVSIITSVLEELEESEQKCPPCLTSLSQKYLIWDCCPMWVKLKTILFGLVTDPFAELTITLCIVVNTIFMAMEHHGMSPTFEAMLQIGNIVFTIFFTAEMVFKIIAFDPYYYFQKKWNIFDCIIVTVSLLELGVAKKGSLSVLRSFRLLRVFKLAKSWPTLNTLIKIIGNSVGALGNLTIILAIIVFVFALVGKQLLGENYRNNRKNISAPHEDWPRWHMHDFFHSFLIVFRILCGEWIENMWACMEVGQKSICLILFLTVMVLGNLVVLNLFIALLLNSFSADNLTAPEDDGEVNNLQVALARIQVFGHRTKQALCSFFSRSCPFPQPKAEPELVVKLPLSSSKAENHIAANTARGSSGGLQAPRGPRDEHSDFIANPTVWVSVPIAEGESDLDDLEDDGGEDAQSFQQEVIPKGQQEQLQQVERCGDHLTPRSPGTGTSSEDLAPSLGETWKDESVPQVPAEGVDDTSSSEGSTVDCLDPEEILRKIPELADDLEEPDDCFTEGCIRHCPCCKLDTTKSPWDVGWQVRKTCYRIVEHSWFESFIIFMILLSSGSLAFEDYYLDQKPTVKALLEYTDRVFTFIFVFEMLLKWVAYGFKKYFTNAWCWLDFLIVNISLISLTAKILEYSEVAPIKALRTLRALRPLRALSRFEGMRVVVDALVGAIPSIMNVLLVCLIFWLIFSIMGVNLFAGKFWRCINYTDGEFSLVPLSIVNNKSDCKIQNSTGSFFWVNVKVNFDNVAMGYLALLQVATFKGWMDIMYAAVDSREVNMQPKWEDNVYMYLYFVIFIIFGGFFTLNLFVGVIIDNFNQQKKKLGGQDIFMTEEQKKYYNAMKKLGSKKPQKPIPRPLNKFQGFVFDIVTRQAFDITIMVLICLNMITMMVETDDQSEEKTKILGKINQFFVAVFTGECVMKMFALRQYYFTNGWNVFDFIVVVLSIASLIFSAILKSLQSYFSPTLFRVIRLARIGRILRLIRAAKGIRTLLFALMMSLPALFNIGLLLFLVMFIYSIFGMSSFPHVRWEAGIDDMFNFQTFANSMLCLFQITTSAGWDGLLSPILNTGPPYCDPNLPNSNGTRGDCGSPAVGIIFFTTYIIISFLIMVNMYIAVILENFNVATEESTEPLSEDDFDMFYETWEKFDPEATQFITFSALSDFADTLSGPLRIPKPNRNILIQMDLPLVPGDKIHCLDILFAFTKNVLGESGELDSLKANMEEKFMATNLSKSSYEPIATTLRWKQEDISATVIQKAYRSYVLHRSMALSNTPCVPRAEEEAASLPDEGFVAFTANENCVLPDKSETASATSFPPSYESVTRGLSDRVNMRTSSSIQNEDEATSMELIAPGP

[10] = target: Bile salt export pump (Homo sapiens, UniProt O95342); assay: Inhibition of human BSEP in plasma membrane vesicles after 10 mins in presence of [3H]-taurocholate by topcount based transport assay; type: cell membranes
[11] = target: T1, Sodium channel protein type 9 subunit alpha; assay: Inhibition of human Nav1.7 expressed in HEK293 cells assessed as tonic block at pulse 1 by ionworks quattro electrophysiology assay; type: cell-based
[12] = target: T2, Nuclear receptor subfamily 1 group I member 2 (Homo sapiens, UniProt O75469); assay: Induction of human PXR at 10 uM; type: ADME
T2 sequence (O75469 whole entry): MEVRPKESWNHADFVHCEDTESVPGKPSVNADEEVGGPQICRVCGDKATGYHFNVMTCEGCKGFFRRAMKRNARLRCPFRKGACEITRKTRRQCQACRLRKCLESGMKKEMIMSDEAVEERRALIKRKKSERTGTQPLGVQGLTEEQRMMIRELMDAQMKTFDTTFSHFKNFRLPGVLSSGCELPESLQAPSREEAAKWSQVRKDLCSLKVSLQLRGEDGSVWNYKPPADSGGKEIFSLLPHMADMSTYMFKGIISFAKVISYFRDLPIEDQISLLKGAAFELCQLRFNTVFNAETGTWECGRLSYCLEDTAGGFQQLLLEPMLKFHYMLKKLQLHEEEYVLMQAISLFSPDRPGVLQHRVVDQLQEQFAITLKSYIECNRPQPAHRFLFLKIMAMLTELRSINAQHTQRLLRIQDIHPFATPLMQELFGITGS

[13] = Toxicity in naive C57BL/6 mouse assessed as effect on basic locomotor movement at 300 mg/kg, po measured after 4 hrs for 60 mins by open field test; type: organism-based; conditions: in vivo
Procedure, shortened: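 Naive mice were dosed orally with vehicle or test article at 30, 100 or 300 mg/kg (n = 10 per group). Total basic movement in an open-field arena was recorded after dosing, and unbound plasma concentration was reported per dose.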

[14] = Unbound plasma concentration in C57BL/6 mouse model of histamine-induced scratching at 300 mg/kg, po administered 4 hrs prior to histamine challenge; type: ADME, organism-based; conditions: in vivo
Procedure, shortened: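 Mice were dosed orally with vehicle, diphenhydramine (30 mg/kg, n = 8) or test article at 30 (n = 9), 100 (n = 10) or 300 (n = 10) mg/kg; vehicle n = 12. All groups received histamine intradermally. Total scratch bouts were counted, with unbound plasma concentration reported per dose. Statistics: one-way ANOVA with Dunnett's test versus vehicle.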

[15] = target: Cytochrome P450 3A4 (Homo sapiens, UniProt P08684)
Cytochrome P450 3A4, sequence (P08684 whole entry): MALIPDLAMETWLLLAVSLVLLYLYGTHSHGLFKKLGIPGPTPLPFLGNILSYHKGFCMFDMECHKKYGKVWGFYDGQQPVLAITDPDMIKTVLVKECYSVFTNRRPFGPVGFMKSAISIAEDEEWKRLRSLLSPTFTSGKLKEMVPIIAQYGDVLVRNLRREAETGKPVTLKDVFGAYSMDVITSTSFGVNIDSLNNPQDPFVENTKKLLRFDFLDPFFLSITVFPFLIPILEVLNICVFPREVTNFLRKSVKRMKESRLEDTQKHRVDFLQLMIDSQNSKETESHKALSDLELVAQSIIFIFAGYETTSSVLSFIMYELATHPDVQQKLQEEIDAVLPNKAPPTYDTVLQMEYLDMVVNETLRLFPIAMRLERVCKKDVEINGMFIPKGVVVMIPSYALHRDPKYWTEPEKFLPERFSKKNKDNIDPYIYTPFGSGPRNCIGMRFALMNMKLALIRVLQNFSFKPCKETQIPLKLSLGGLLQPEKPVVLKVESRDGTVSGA

[16] = physchem; conditions: fasted state simulated intestinal fluid, pH 6.8
[17] = Toxicity in C57BL/6 mouse assessed as reduction in locomotor activity at 30 mg/kg, po for 4 hrs by open field test; conditions: in vivo
[18] = Toxicity in C57BL/6 mouse assessed as reduction in locomotor activity at 100 mg/kg, po for 4 hrs by open field test; conditions: in vivo

IC50 [1]: 0.069 µM
IC50 [2]: 0.115 µM
bioavailability [3]: > 100%
fraction unbound [4]: 0.004
IC50 [5]: 0.051 µM
IC50 [6]: 8.5 µM
IC50 [7]: 1.1 µM
IC50 [8]: 9.4 µM
IC50 [9]: 15.6 µM
IC50 [11]: 0.044 µM
Activity [12]: 3%
Cp(f) [14]: 4.16 µM
IC50 [15]: > 50 µM
solubility thermodynamic at 24 h [16]: 500 µM (≈ 243 µg/mL)
SMILES: COc1cc(C(=O)NS(C)(=O)=O)c(F)cc1-c1cnc(Oc2cc(F)ccc2F)c(Cl)c1
IC50 [10]: 13.3 µM
Activity [13]: Non-Toxic
Activity [17]: Non-Toxic
Activity [18]: Non-Toxic
